The record followed here is PMC3711074 (Chemistry & biology, 2013).

One assay addresses UBC9 (SUMO E2 enzyme) (Homo sapiens, UniProt P63279). As to the kind of experiment: reconstituted sumoylation cascade, electrophoretic mobility shift IC50. The format is biochemical. In short, it runs like this: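 Reconstituted cascade in 50 mM Tris pH 9.0 with 5 mM MgCl2 and 1 mM DTT. Contains SUMO E1 0.1 µM, His-tagged SUMO-1 1.4 µM, UBC9 0.25 µM and a 5-FAM-labelled peptide substrate at 1.0 µM. Started with ATP (final 2 mM), run with test compound at varying concentrations for 90 min at room temperature, then EDTA-quenched. Conversion read by microfluidic mobility shift. IC50 from the mean of three replicates.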
On the technique in general: A gel shift assay detects complexes by their altered migration in electrophoresis.

The target of assay [1] is T1, SUMO-activating enzyme 1/2 (SAE 1/2, SUMO E1) (Homo sapiens, UniProt Q9UBT2).
T1 sequence (Q9UBT2 1-640): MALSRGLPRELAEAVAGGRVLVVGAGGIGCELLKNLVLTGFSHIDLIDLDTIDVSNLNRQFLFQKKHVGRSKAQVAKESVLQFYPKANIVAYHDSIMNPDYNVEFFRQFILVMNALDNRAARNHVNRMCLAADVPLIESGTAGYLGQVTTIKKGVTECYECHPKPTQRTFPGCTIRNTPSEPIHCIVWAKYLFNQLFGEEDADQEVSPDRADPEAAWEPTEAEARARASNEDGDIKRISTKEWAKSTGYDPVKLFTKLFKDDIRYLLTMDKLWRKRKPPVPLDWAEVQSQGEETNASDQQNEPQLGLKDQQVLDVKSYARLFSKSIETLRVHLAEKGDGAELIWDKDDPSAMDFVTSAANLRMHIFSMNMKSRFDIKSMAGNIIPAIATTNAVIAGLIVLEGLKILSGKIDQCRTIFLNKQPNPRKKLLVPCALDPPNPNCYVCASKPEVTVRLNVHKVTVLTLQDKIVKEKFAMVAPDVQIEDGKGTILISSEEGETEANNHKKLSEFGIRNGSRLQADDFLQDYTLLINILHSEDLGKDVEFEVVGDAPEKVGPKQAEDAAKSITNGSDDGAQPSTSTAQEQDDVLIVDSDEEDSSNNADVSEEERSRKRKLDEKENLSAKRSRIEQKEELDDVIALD
T1 sequence (Q9UBE0 1-346 partner): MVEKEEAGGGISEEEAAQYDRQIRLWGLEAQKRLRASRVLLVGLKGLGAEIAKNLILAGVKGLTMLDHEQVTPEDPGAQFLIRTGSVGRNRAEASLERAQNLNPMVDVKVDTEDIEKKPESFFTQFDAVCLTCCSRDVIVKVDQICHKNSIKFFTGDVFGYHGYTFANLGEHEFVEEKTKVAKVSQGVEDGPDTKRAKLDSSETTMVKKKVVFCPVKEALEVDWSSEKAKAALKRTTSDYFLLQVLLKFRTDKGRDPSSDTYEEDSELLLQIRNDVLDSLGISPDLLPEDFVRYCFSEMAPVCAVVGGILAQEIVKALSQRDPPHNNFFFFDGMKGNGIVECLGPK
As to the kind of experiment: E1-SUMO-1 thioester formation gel assay with fluorescent SUMO-1. The format is biochemical.

The IC50 is the concentration at which inhibition is half-maximal.

Chain of UBC9 (SUMO E2 enzyme) (P63279 2-158): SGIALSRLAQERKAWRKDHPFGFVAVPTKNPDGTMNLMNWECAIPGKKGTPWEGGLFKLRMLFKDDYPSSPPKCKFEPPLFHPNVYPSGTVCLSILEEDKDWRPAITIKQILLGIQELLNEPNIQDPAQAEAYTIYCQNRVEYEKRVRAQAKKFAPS
Chain of UBC9 (SUMO E2 enzyme) (P63165 2-97 partner): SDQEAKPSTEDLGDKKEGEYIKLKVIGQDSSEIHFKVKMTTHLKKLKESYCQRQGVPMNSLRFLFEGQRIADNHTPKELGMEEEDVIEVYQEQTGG

Take `O=c1cc(-c2ccc(O)c(O)c2O)oc2ccccc12` [2-D08, 2’,3’,4’-trihydroxyflavone]: the IC50 at UBC9 (SUMO E2 enzyme) turned out to be 6 ± 1.3 µM.

`CCCCCC/C=C\CCCCCCCc1cccc(O)c1C(=O)O` [ginkgolic acid] came in with a concentration for half-maximal inhibition (IC50) in assay [1] of 9.1 µM.
